# Rows were chosen to be rich in hits. Some 2.6% of all compounds tested hit in one or more screens of this group.
# dFosB act-1 – mouse delta FosB homodimer activation. AID 493131. actives 0.99% (n = 340,000). purified delta FosB, TAMRA-CDK5 oligo fluorescence polarization; percent of positive-control signal above neutral wells. activation, % at 25 µM. P13346;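 active means mean activation above about 17%, with every replicate also reaching it, limit read from the data, passing the limit was not always enough; inconclusive means only one of the two conditions met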
# Ecoli rRNA inh – inhibits bacterial ribosomal RNA function over humanized ribosomes. E. coli WT GFP vs humanized-ribosome RFP mutants, fluorescence, 24 h; stronger effect = lower value; DMSO median 0, no signal -100. GFP signal change (wild-type ribosome), % (concentration not given with the values). actives 1.6% (n = 350,000). AID 720706;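 active means significant combined selectivity score with lowered wild-type GFP, culture density cut under 30%, mutant RFP and density less affected; inactive means any of these conditions unmet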
# SR-BI DiI-HDL act – SR-BI HDL lipid transfer activation | CHO ldlA[mSR-BI] cells, DiI-HDL uptake fluorescence, 3 h; 100 = double the neutral-control signal | AID 504775 | activation, % at 12.5 µM | actives 0.096% (n = 320,000);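 active means mean replicate activation of at least 60% and every replicate at or above 60%; inconclusive means mean or all-replicate condition met, but not both; inactive means mean below 60% and not all replicates reaching 60%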;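 further: 0% = median plate neutral-control signal and 100% = twice that signal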
#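 Test system: SR-BI-overexpressing, LDLR-lacking CHO cells; Medium: Ham's F12 with 0.5% BSA, HEPES 25 mM, pH 7.4; Schedule: 3 h, 37 °C; Technique: bottom-read fluorescence, 550/595 nm.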
# SR-BI HDL uptake – mouse SR-BI HDL lipid transfer inhibition; Q61009; ldlA[mSR-BI] CHO cells, DiI-HDL uptake fluorescence, 3 h; inhibition, % at 12.5 µM; actives 0.96% (n = 320,000);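 active means mean replicate inhibition of at least 70% and a set share of replicates each scoring 70 or more; inconclusive means meets just one of the two criteria; inactive means fails both criteria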;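 further: 0% = median of neutral control wells and 100% = median of positive control wells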
# Target sequence (Q61009 whole entry, looked up): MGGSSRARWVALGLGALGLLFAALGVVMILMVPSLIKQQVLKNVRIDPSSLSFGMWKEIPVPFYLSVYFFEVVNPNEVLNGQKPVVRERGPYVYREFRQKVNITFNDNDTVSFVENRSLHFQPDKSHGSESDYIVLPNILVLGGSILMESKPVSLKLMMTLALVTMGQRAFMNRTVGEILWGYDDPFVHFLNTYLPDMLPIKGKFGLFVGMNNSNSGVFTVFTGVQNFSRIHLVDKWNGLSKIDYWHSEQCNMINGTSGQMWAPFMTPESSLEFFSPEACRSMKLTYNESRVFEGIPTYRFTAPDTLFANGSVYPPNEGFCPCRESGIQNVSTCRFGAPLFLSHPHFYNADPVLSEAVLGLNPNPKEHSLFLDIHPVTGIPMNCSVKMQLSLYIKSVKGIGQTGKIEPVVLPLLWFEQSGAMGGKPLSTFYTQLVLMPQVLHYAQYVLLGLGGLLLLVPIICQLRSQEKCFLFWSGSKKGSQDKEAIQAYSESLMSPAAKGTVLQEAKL
# PvdQ acylase – blocks Pseudomonas aeruginosa PvdQ acylase activity | purified PvdQ acylase, fluorescence plate reader | actives 0.063% (n = 340,000) | inhibition, % at 10 µM; in the data active means inhibition above about 30%, passing the limit was not always enough; inconclusive means no clear call, values can overlap the other calls;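 further: 0% = vehicle neutral wells and 100% = reference inhibitor wells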
# XiGFP reactiv – activators of X-chromosome reactivation in mouse fibroblasts; XiGFP mouse fibroblasts, % GFP-positive cells imaging, 3 d; cells co-treated with 5-aza-dC sensitizer; scaled so ellipticine positive control = 100%; activation, % at 7.58 µM; actives 0.055% (n = 360,000); AID 743238;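 active means mean normalized replicate activation at least 10% and every replicate at or above 10%; inconclusive means only one of the two criteria met; inactive means mean below 10% and not all replicates reach 10%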;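 further: 0% = median of on-plate neutral control wells and 100% = ellipticine 6 µM median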
#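 Assay system: SV40-immortalized XiGFP fibroblast cells, line 68-5-11; buffer or medium: DMEM plus 5-aza-dC sensitizer; compound: one concentration, pinned; timing: compounds 3 days, fix/stain 15 min at room temperature; benchmarks: positive control ellipticine, 6 µM final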
# dFosB act-2 – delta FosB (mouse) homodimer activation; 2,400 tested, under 10 active; purified delta FosB, TAMRA-CDK5 oligo fluorescence polarization; normalised: neutral wells 0, positive control 100; shares compounds with dFosB act-1; AID 588690; activation, % at 24.9 µM;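 active means highest replicate activation at or above 34% and every replicate reaching that threshold; inconclusive means meets only one of the two criteria; inactive means meets neither criterion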;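 further: higher polarization means more probe DNA bound by delta FosB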
# * = called active by the depositor; ? = inconclusive; . = no result given.
SMILES,dFosB act-1,Ecoli rRNA inh,SR-BI DiI-HDL act,SR-BI HDL uptake,PvdQ acylase,XiGFP reactiv,dFosB act-2
Cc1cc(=O)oc(C)c1C(=O)NCCc1ccc(F)cc1,4,.,11,-11,-15,.,.
Cc1ccc2nc3c(c(Nc4ccc(O)cc4)c2c1)CCC3,14,-10,10,-10,1,0,.
COc1ccc(OC)c(/C=N/NC(=O)C(O)c2ccccc2)c1 (stereo not given),7,-7,-13,13,-13,0,.
O=C(COC(=O)c1cc(Cl)ccc1O)NC(=O)NCc1ccccc1,24*,8,7,-7,-1,0,6
COc1ccc(C(=O)Nc2ccc(-c3nnn(CC(=O)N4CCN(C(=O)c5ccco5)CC4)n3)cc2)cc1,68*,.,-67,67,-10,0,-1
O=C(Nc1ccc(S(=O)(=O)Nc2nccs2)cc1)c1ccc(N2C(=O)c3ccccc3C2=O)cc1,33*,1,17,-17,-5,0,-1
Cc1cccc(/C=c2\s/c(=C\C(=O)C(C)(C)C)[nH]c2=O)c1,-22,.,-17,17,-8,.,.
CCCn1c(N)c(C(=O)CSc2nc3ncc(Cl)cc3[nH]2)c(=O)n(C)c1=O,28*,22,-69,69,-5,0,5
Cc1c(C(=O)OCC(=O)N2CC(=O)Nc3ccccc32)oc2ccc(Br)cc12,70*,.,-19,19,-11,.,0
COC(=O)c1nn(-c2ccc(OC)cc2)c(=O)cc1O,1,13,19,-19,7,0,.
Nc1nonc1-c1nc2ccccc2n1CC(=O)N/N=C\c1ccc(-c2ccc(Cl)cc2)o1,35*,.,-6,6,6,.,-7
c1ccc2[nH]c(SCc3cn4cccnc4n3)nc2c1,-4,.,-7,7,-16,0,.
CCC1CCC(C(=O)NC(C(=O)Nc2ccc3c(c2)OCCO3)C(C)C)CC1 (stereo not given),24*,.,8,-8,-12,.,9
C/C(=N\NC(=O)c1nnn(-c2nonc2N)c1C(C)C)c1ccc2ccccc2c1,41*,5,-5,5,0,0,-1
CCOC(=O)c1ccc(NC(=O)COc2ccccc2CNCCc2ccccc2)cc1,-35,-51,4,-4,-4,0,.
COc1ccc(-n2c(=O)c3c4c(sc3n(CC(N)=O)c2=O)CCCCC4)cc1,30*,.,16,-16,-26,0,-1
C[C@@H]1CCCCO[C@@H](CN(C)C(=O)c2ccncc2)[C@H](C)CN([C@H](C)CO)C(=O)c2cc(NS(=O)(=O)c3ccccc3)ccc2O1,.,-1,.,.,.,-1,.
COc1ccc(NC(=O)CCCN2C(=O)C(c3ccccc3)Oc3cccnc32)cc1OC (stereo not given),-1,-6,-36,36,-11,0,.
O=C(COC(=O)c1cc(=O)c2ccccc2o1)Nc1c(F)c(F)c(F)c(F)c1F,-2,-2,9,-9,-10,0,.
COc1ccc(/C=N/N2C(C)CCCC2C)cc1O (stereo not given),-2,5,8,-8,2,0,.
O=C(C[C@@H]1CC[C@H]2[C@@H](COC[C@H](O)CN2C(=O)Nc2ccc(Cl)cc2)O1)NCc1ccncn1,.,-6,.,.,.,0,.
Cc1ccc(OCc2cc(C(=O)N(C)C3CCCc4ccccc43)no2)cc1C (stereo not given),.,.,.,.,.,0,.
O=C(Nc1nc(-c2ccccc2)nc2ccccc12)c1ccc(F)cc1,22*,30,3,-3,-2,0,-2
O=C(N/N=C/c1ccc2c(c1)OCO2)c1ccc(COCC(F)(F)C(F)F)cc1,-1,.,-14,14,-6,.,.
Cc1sc2c(c1C)c(=O)n(-c1cccc(C(F)(F)F)c1)c(=O)n2CC(=O)NCc1ccco1,57*,.,24,-24,-7,.,1
SMILES,dFosB act-1,Ecoli rRNA inh,SR-BI DiI-HDL act,SR-BI HDL uptake,PvdQ acylase,XiGFP reactiv,dFosB act-2
CC1CCC(C(=O)NC(C(=O)NCCc2ccc(S(N)(=O)=O)cc2)C(C)C)CC1 (stereo not given),21*,8,-4,4,-6,0,5
Cc1ccc(NC(=O)Cn2nc([N+](=O)[O-])c(Br)c2C)cc1C,49*,4,-24,24,5,.,1
O=C(NCc1csc(-c2cccs2)n1)Nc1cccc(Cl)c1,66*,5,1,-1,-10,0,6
S=C1Nc2ccccc2Sc2ccc(Cl)cc21,34*,-3,5,-5,-13,0,3
CCCc1c(C(=O)N/N=C/c2ccc(OCc3ccccc3)cc2)nnn1-c1nonc1N,.,3,.,.,.,0,.
NS(=O)(=O)c1ccc(CCNC(=O)COC(=O)/C=C/c2ccc(Cl)cc2)cc1,21*,-4,-8,8,-13,0,-2
COc1cc(NC(=O)C2CCCN(c3ncnc4c3nc3n4CCCCC3)C2)cc(OC)c1OC (stereo not given),-7,-26,-7,7,0,0,.
O=C(NCCc1ccc(Cl)cc1Cl)c1ccc2nc[nH]c2c1,-5,-8,2,-2,-12,0,.
CC(C)(C)OC(=O)N[C@H](C(=O)OC(C)(C)C)c1ccc(C(F)(F)F)cc1,-11,12,-10,10,-1,1,.
O=C1/C(=C/c2ccccc2)SC(=S)N1N1C(=O)C2CC2C1=O (stereo not given),0,15,2,-2,11,0,.
CCCNC(=O)Nc1ccc2c(c1)C(=O)N(C)C[C@H](OC)[C@H](C)CN[C@H](C)CO2,.,4,.,.,.,1,.
CCCCCC(=O)N/N=C/c1ccccc1[N+](=O)[O-],1,-5,16,-16,-12,0,.
COc1cc(/C=N/NC(=O)c2cccs2)ccc1OCc1ccccc1,6,.,-43,43,17,.,.
O=C(Nc1nc(-c2nc3ccccc3s2)cs1)c1ccc(S(=O)(=O)N2CCOCC2)cc1,33*,.,-42,42,10,.,5
CC(=O)c1ccc(NS(=O)(=O)c2ccc(N/C=C/C(=O)c3ccc(F)cc3)cc2)cc1,44*,-11,.,.,-6,?,3
CN1CCN(C2Cc3ccccc3Sc3ccc(Cl)cc32)CC1 (stereo not given),3,.,-5,5,-8,0,.
COc1ccc2nc(NC(=O)C3CCCN(S(=O)(=O)c4cccc5nsnc45)C3)sc2c1 (stereo not given),25*,.,-53,53,-6,.,-1
NC(=O)c1cc(-c2ccccc2)nc2ccc(Br)cc12,23*,3,9,-9,-9,0,3
Cc1ccc2nc(-c3cccc(S(=O)(=O)N4CCCC4)c3)cn2c1,-8,-1,1,-1,-14,0,.
